Source: ChEMBL document CHEMBL1142148, “Antibiotic susceptibility profile of bifidobacteria as affected by oxgall, acid, and hydrogen peroxide stress” (2007)
Values after ≈ are worked out from the molar mass of the structure shown.

Columns and labels:
Bifidobacterium longum [1] = assay: Antimicrobial activity against 90 mins oxgall-stressed Bifidobacterium longum ATCC 15708 after 18 hrs; format: functional
How it was run: (§1)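 Cells pelleted from mid-log MRS culture and resuspended in MRS (initial pH 6.5) with 0.3% (wt/vol) oxgall for 90 min anaerobically at 37°C. They were then regrown in MRS pH 6.5 for 24 h (footnote: 18 h) anaerobically and tested for MIC by the same broth microdilution assay. Median of four repetitions.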

Bifidobacterium longum [2] = assay: Antimicrobial activity against Bifidobacterium longum P/N 601377; format: functional
How it was run: (§2)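 Broth microdilution in MRS plus 0.05% L-cysteine-HCl. Mid-log culture adjusted to OD650 0.1, giving about 2.5 × 10^4 to 5.0 × 10^4 CFU/well, then added to twofold serial dilutions of agent. Plates incubated anaerobically at 37°C for 18 h and read at OD650. MIC is the lowest concentration matching the uninoculated blank OD, taken as the median of four repeats.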

Bifidobacterium bifidum [3] = assay: Antimicrobial activity against Bifidobacterium bifidum ATCC 15696; format: functional; how it was run: as §2
[4] = test system: Bifidobacterium pseudolongum; assay: Antimicrobial activity against Bifidobacterium pseudolongum ATCC 25562; format: functional; how it was run: as §2
[5] = test system: Bifidobacterium thermophilum; assay: Antimicrobial activity against Bifidobacterium thermophilum ATCC 25866; format: functional; how it was run: as §2
[6] = Antimicrobial activity against 90 mins oxgall-stressed Bifidobacterium infantis ATCC 15697 after 18 hrs; format: functional, Bifidobacterium longum subsp. infantis; details: Bifidobacterium longum; how it was run: as §1
Bifidobacterium bifidum [7] = assay: Antimicrobial activity against 90 mins hydrogen peroxide-stressed Bifidobacterium bifidum BB12 after 18 hrs; format: functional
How it was run: (§3)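 Stress applied for 90 min at 37°C under anaerobic conditions, using MRS (initial pH 6.5) containing H2O2 at each strain's own inhibitory concentration. The H2O2 level was set beforehand by microplate tolerance testing. Challenged cells were regrown in MRS for 24 h (footnote: 18 h) before MIC testing by broth microdilution. Median of four repetitions.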

Bifidobacterium bifidum [8] = assay: Antimicrobial activity against 60 min 1 M HCl-stressed Bifidobacterium bifidum BB12 after 18 hrs; format: functional
How it was run: (§4)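 Mid-log MRS culture pelleted and resuspended in MRS broth brought to pH 2.0 with 1 M HCl, held anaerobically at 37°C for 60 min, then subcultured in MRS (pH 6.5) for 24 h anaerobically before MIC testing by broth microdilution (as for unstressed cells). Table footnote gives 18 h anaerobic regrowth after the stress. MIC is the median of four repetitions.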

[9] = Antimicrobial activity against 60 min 1 M HCl-stressed Bifidobacterium infantis ATCC 15697 after 18 hrs; format: functional, Bifidobacterium longum subsp. infantis; details: Bifidobacterium longum; how it was run: as §4
Bifidobacterium bifidum [10] = assay: Antimicrobial activity against 90 mins oxgall-stressed Bifidobacterium bifidum BB12 after 18 hrs; format: functional; how it was run: as §1
Bifidobacterium longum [11] = assay: Antimicrobial activity against 90 mins hydrogen peroxide-stressed Bifidobacterium longum ATCC 15708 after 18 hrs; format: functional; how it was run: as §3
[12] = test system: Bifidobacterium pseudolongum; assay: Antimicrobial activity against 90 mins oxgall-stressed Bifidobacterium pseudolongum ATCC 25562 after 18 hrs; format: functional; how it was run: as §1
Bifidobacterium breve [13] = assay: Antimicrobial activity against Bifidobacterium breve ATCC 15700; format: functional; how it was run: as §2
Bifidobacterium longum [14] = assay: Antimicrobial activity against Bifidobacterium longum ATCC 15707; format: functional; how it was run: as §2
Bifidobacterium breve [15] = assay: Antimicrobial activity against 90 mins oxgall-stressed Bifidobacterium breve ATCC 15700 after 18 hrs; format: functional; how it was run: as §1
Bifidobacterium breve [16] = assay: Antimicrobial activity against Bifidobacterium breve R0070; format: functional; how it was run: as §2
[17] = test system: Bifidobacterium pseudolongum; assay: Antimicrobial activity against 60 min 1 M HCl-stressed Bifidobacterium pseudolongum ATCC 25562 after 18 hrs; format: functional; how it was run: as §4
Bifidobacterium breve [18] = assay: Antimicrobial activity against 60 min 1 M HCl-stressed Bifidobacterium breve R0070 after 18 hrs; format: functional; how it was run: as §4
Bifidobacterium breve [19] = assay: Antimicrobial activity against 90 mins oxgall-stressed Bifidobacterium breve R0070 after 18 hrs; format: functional; how it was run: as §1
[20] = Antimicrobial activity against Bifidobacterium infantis ATCC 15697; format: functional, Bifidobacterium longum subsp. infantis; details: Bifidobacterium longum; how it was run: as §2
Bifidobacterium animalis [21] = assay: Antimicrobial activity against 90 mins oxgall-stressed Bifidobacterium animalis ATCC 27536 after 18 hrs; format: functional; how it was run: as §1
Bifidobacterium bifidum [22] = assay: Antimicrobial activity against Bifidobacterium bifidum R0071; format: functional; how it was run: as §2
Bifidobacterium bifidum [23] = assay: Antimicrobial activity against 90 mins oxgall-stressed Bifidobacterium bifidum R0071 after 18 hrs; format: functional; how it was run: as §1
Bifidobacterium bifidum [24] = assay: Antimicrobial activity against Bifidobacterium bifidum BB12; format: functional; how it was run: as §2
Bifidobacterium animalis [25] = assay: Antimicrobial activity against Bifidobacterium animalis ATCC 27536; format: functional; how it was run: as §2
Bifidobacterium bifidum [26] = assay: Antimicrobial activity against 90 mins hydrogen peroxide-stressed Bifidobacterium bifidum R0071 after 18 hrs; format: functional; how it was run: as §3
Bifidobacterium longum [27] = assay: Antimicrobial activity against 90 mins hydrogen peroxide-stressed Bifidobacterium longum ATCC 15707 after 18 hrs; format: functional; how it was run: as §3
Bifidobacterium longum [28] = assay: Antimicrobial activity against 60 min 1 M HCl-stressed Bifidobacterium longum R0175 after 18 hrs; format: functional; how it was run: as §4
Bifidobacterium longum [29] = assay: Antimicrobial activity against 90 mins oxgall-stressed Bifidobacterium longum R0175 after 18 hrs; format: functional; how it was run: as §1
Bifidobacterium breve [30] = assay: Antimicrobial activity against 90 mins hydrogen peroxide-stressed Bifidobacterium breve R0070 after 18 hrs; format: functional; how it was run: as §3
Bifidobacterium longum [31] = assay: Antimicrobial activity against 90 mins oxgall-stressed Bifidobacterium longum P/N 601377 after 18 hrs; format: functional; how it was run: as §1
Bifidobacterium breve [32] = assay: Antimicrobial activity against 60 min 1 M HCl-stressed Bifidobacterium breve ATCC 15700 after 18 hrs; format: functional; how it was run: as §4
Bifidobacterium bifidum [33] = assay: Antimicrobial activity against 90 mins oxgall-stressed Bifidobacterium bifidum ATCC 15696 after 18 hrs; format: functional; how it was run: as §1
Bifidobacterium bifidum [34] = assay: Antimicrobial activity against 60 min 1 M HCl-stressed Bifidobacterium bifidum R0071 after 18 hrs; format: functional; how it was run: as §4
[35] = test system: Bifidobacterium thermophilum; assay: Antimicrobial activity against 90 mins hydrogen peroxide-stressed Bifidobacterium thermophilum ATCC 25866 after 18 hrs; format: functional; how it was run: as §3
[36] = test system: Bifidobacterium thermophilum; assay: Antimicrobial activity against 60 min 1 M HCl-stressed Bifidobacterium thermophilum ATCC 25866 after 18 hrs; format: functional; how it was run: as §4
[37] = test system: Bifidobacterium thermophilum; assay: Antimicrobial activity against 90 mins oxgall-stressed Bifidobacterium thermophilum ATCC 25866 after 18 hrs; format: functional; how it was run: as §1
Bifidobacterium breve [38] = assay: Antimicrobial activity against 90 mins hydrogen peroxide-stressed Bifidobacterium breve ATCC 15700 after 18 hrs; format: functional; how it was run: as §3
Bifidobacterium longum [39] = assay: Antimicrobial activity against 90 mins hydrogen peroxide-stressed Bifidobacterium longum R0175 after 18 hrs; format: functional; how it was run: as §3
Bifidobacterium animalis [40] = assay: Antimicrobial activity against 60 min 1 M HCl-stressed Bifidobacterium animalis ATCC 27536 after 18 hrs; format: functional; how it was run: as §4
Bifidobacterium longum [41] = assay: Antimicrobial activity against 90 mins hydrogen peroxide-stressed Bifidobacterium longum P/N 601377 after 18 hrs; format: functional; how it was run: as §3
Bifidobacterium longum [42] = assay: Antimicrobial activity against Bifidobacterium longum R0175; format: functional; how it was run: as §2
Bifidobacterium longum [43] = assay: Antimicrobial activity against 60 min 1 M HCl-stressed Bifidobacterium longum ATCC 15707 after 18 hrs; format: functional; how it was run: as §4
Bifidobacterium animalis [44] = assay: Antimicrobial activity against 90 mins hydrogen peroxide-stressed Bifidobacterium animalis ATCC 27536 after 18 hrs; format: functional; how it was run: as §3
Bifidobacterium longum [45] = assay: Antimicrobial activity against 60 min 1 M HCl-stressed Bifidobacterium longum P/N 601377 after 18 hrs; format: functional; how it was run: as §4
Bifidobacterium longum [46] = assay: Antimicrobial activity against Bifidobacterium longum ATCC 15708; format: functional; how it was run: as §2
Bifidobacterium longum [47] = assay: Antimicrobial activity against 90 mins oxgall-stressed Bifidobacterium longum ATCC 15707 after 18 hrs; format: functional; how it was run: as §1

## Cc1onc(-c2ccccc2Cl)c1C(=O)N[C@@H]1C(=O)N2[C@@H]1SC(C)(C)[C@@H]2C(=O)O [CLOXACILLIN]
Bifidobacterium longum [1]
  MIC: 125 µg/mL (≈ 287 µM)
Bifidobacterium longum [2]
  MIC: 31.2 µg/mL (≈ 71.6 µM)
Bifidobacterium bifidum [3]
  MIC: 7.8 µg/mL (≈ 17.9 µM)
[4]
  MIC: 3.9 µg/mL (≈ 8.95 µM)
[5]
  MIC: 15.6 µg/mL (≈ 35.8 µM)
[6]
  MIC: 125 µg/mL (≈ 287 µM)
Bifidobacterium bifidum [7]
  MIC: 1.9 µg/mL (≈ 4.36 µM)
Bifidobacterium bifidum [8]
  MIC: 0.98 µg/mL (≈ 2.25 µM)
[9]
  MIC: 125 µg/mL (≈ 287 µM)
Bifidobacterium bifidum [10]
  MIC: 1.9 µg/mL (≈ 4.36 µM)
Bifidobacterium longum [11]
  MIC: 7.8 µg/mL (≈ 17.9 µM)
[12]
  MIC: 62.5 µg/mL (≈ 143 µM)
Bifidobacterium breve [13]
  MIC: 15.6 µg/mL (≈ 35.8 µM)
Bifidobacterium longum [14]
  MIC: 15.6 µg/mL (≈ 35.8 µM)
Bifidobacterium breve [15]
  MIC: 3.9 µg/mL (≈ 8.95 µM)
Bifidobacterium breve [16]
  MIC: 31.2 µg/mL (≈ 71.6 µM)
[17]
  MIC: 0.98 µg/mL (≈ 2.25 µM)
Bifidobacterium breve [18]
  MIC: 15.6 µg/mL (≈ 35.8 µM)
Bifidobacterium breve [19]
  MIC: 31.2 µg/mL (≈ 71.6 µM)
[20]
  MIC: 15.6 µg/mL (≈ 35.8 µM)
Bifidobacterium animalis [21]
  MIC: 125 µg/mL (≈ 287 µM)
Bifidobacterium bifidum [22]
  MIC: 15.6 µg/mL (≈ 35.8 µM)
Bifidobacterium bifidum [23]
  MIC: 62.5 µg/mL (≈ 143 µM)
Bifidobacterium bifidum [24]
  MIC: 0.98 µg/mL (≈ 2.25 µM)
Bifidobacterium animalis [25]
  MIC: 3.9 µg/mL (≈ 8.95 µM)
Bifidobacterium bifidum [26]
  MIC: 31.2 µg/mL (≈ 71.6 µM)
Bifidobacterium longum [27]
  MIC: 0.98 µg/mL (≈ 2.25 µM)
Bifidobacterium longum [28]
  MIC: 0.98 µg/mL (≈ 2.25 µM)
Bifidobacterium longum [29]
  MIC: 125 µg/mL (≈ 287 µM)
Bifidobacterium breve [30]
  MIC: 15.6 µg/mL (≈ 35.8 µM)
Bifidobacterium longum [31]
  MIC: 62.5 µg/mL (≈ 143 µM)
Bifidobacterium breve [32]
  MIC: 125 µg/mL (≈ 287 µM)
Bifidobacterium bifidum [33]
  MIC: 62.5 µg/mL (≈ 143 µM)
Bifidobacterium bifidum [34]
  MIC: 15.6 µg/mL (≈ 35.8 µM)
[35]
  MIC: 7.8 µg/mL (≈ 17.9 µM)
[36]
  MIC: 31.2 µg/mL (≈ 71.6 µM)
[37]
  MIC: 62.5 µg/mL (≈ 143 µM)
Bifidobacterium breve [38]
  MIC: 3.9 µg/mL (≈ 8.95 µM)
Bifidobacterium longum [39]
  MIC: 31.2 µg/mL (≈ 71.6 µM)
Bifidobacterium animalis [40]
  MIC: 3.9 µg/mL (≈ 8.95 µM)
Bifidobacterium longum [41]
  MIC: 31.2 µg/mL (≈ 71.6 µM)
Bifidobacterium longum [42]
  MIC: 62.5 µg/mL (≈ 143 µM)
Bifidobacterium longum [43]
  MIC: 15.6 µg/mL (≈ 35.8 µM)
Bifidobacterium animalis [44]
  MIC: 3.9 µg/mL (≈ 8.95 µM)
Bifidobacterium longum [45]
  MIC: 0.98 µg/mL (≈ 2.25 µM)
Bifidobacterium longum [46]
  MIC: 7.8 µg/mL (≈ 17.9 µM)
Bifidobacterium longum [47]
  MIC: 125 µg/mL (≈ 287 µM)
